Laboratory results published in ChEMBL document CHEMBL4428053, “Application of a Parallel Synthetic Strategy in the Discovery of Biaryl Acyl Sulfonamides as Efficient and Selective NaV1.7 Inhibitors” (J Med Chem, 2016).
≈ marks a conversion by molar mass, not a printed value. Calls of active or inactive are those of the source. The calls are words filed in the database; no cut-off is given here.

Experiments:
[1] = Unbound plasma concentration in C57BL/6 mouse model of histamine-induced scratching at 100 mg/kg, po administered 4 hrs prior to histamine challenge; assay type: ADME, organism-based; conditions: in vivo
Summary of the method: (§1)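 Mice were dosed orally with vehicle, diphenhydramine (30 mg/kg, n = 8) or test article at 30 (n = 9), 100 (n = 10) or 300 (n = 10) mg/kg; vehicle n = 12. All groups received histamine intradermally. Total scratch bouts were counted, with unbound plasma concentration reported per dose. Statistics: one-way ANOVA with Dunnett's test versus vehicle.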

[2] = biological target: Sodium channel protein type 9 subunit alpha (Mus musculus, UniProt Q62205); test: Inhibition of Nav1.7 in C57BL/6 mouse DRG neurons assessed as reduction in native TTX-S current amplitude by manual patch clamp electrophysiology assay
Cytochrome P450 2D6 [3] = biological target: T1, Cytochrome P450 2D6 (Homo sapiens, UniProt P10635)
T1 sequence (P10635 whole entry): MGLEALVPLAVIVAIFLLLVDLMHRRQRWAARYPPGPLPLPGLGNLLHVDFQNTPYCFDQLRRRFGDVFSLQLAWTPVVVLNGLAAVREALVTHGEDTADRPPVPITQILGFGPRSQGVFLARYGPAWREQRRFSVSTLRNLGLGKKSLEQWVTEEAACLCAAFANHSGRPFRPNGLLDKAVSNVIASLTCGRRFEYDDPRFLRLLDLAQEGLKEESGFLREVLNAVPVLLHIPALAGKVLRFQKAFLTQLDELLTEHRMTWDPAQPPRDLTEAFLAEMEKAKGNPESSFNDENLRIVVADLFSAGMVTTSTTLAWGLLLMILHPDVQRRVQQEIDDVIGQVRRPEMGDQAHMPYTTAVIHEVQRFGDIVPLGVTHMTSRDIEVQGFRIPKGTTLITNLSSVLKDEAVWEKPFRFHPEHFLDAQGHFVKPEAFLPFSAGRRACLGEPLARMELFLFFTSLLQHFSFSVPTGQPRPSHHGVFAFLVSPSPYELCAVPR

[4] = Volume of distribution in Harlan rat at 1 mg/kg, iv by LC-MS/MS analysis; assay type: ADME, organism-based; conditions: in vivo
Summary of the method: (§2)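 Male fed rats. The IV dose was given in 100% DMSO. The oral dose was given in 1% Tween 80, 2% HPMC, 97% water/NaOH (pH 8.5).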

[5] = Toxicity in naive C57BL/6 mouse assessed as effect on basic locomotor movement at 300 mg/kg, po measured after 4 hrs for 60 mins by open field test; assay type: organism-based; conditions: in vivo
Summary of the method: (§3)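 Naive mice were dosed orally with vehicle or test article at 30, 100 or 300 mg/kg (n = 10 per group). Total basic movement in an open-field arena was recorded after dosing, and unbound plasma concentration was reported per dose.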

[6] = AUC (infinity) in Harlan rat at 10 mg/kg, po by LC-MS/MS analysis; assay type: ADME, organism-based; design: dose 10 mg/kg, route oral, time infinity; conditions: in vivo; summary of the method: as §2
[7] = biological target: T2, Sodium channel protein type 9 subunit alpha (Homo sapiens, UniProt Q15858); test: Inhibition of human Nav1.7 expressed in HEK293 cells incubated for 3 to 5 mins at -125 mV holding potential by electrophysiology assay; assay type: cell-based
T2 sequence (Q15858 whole entry): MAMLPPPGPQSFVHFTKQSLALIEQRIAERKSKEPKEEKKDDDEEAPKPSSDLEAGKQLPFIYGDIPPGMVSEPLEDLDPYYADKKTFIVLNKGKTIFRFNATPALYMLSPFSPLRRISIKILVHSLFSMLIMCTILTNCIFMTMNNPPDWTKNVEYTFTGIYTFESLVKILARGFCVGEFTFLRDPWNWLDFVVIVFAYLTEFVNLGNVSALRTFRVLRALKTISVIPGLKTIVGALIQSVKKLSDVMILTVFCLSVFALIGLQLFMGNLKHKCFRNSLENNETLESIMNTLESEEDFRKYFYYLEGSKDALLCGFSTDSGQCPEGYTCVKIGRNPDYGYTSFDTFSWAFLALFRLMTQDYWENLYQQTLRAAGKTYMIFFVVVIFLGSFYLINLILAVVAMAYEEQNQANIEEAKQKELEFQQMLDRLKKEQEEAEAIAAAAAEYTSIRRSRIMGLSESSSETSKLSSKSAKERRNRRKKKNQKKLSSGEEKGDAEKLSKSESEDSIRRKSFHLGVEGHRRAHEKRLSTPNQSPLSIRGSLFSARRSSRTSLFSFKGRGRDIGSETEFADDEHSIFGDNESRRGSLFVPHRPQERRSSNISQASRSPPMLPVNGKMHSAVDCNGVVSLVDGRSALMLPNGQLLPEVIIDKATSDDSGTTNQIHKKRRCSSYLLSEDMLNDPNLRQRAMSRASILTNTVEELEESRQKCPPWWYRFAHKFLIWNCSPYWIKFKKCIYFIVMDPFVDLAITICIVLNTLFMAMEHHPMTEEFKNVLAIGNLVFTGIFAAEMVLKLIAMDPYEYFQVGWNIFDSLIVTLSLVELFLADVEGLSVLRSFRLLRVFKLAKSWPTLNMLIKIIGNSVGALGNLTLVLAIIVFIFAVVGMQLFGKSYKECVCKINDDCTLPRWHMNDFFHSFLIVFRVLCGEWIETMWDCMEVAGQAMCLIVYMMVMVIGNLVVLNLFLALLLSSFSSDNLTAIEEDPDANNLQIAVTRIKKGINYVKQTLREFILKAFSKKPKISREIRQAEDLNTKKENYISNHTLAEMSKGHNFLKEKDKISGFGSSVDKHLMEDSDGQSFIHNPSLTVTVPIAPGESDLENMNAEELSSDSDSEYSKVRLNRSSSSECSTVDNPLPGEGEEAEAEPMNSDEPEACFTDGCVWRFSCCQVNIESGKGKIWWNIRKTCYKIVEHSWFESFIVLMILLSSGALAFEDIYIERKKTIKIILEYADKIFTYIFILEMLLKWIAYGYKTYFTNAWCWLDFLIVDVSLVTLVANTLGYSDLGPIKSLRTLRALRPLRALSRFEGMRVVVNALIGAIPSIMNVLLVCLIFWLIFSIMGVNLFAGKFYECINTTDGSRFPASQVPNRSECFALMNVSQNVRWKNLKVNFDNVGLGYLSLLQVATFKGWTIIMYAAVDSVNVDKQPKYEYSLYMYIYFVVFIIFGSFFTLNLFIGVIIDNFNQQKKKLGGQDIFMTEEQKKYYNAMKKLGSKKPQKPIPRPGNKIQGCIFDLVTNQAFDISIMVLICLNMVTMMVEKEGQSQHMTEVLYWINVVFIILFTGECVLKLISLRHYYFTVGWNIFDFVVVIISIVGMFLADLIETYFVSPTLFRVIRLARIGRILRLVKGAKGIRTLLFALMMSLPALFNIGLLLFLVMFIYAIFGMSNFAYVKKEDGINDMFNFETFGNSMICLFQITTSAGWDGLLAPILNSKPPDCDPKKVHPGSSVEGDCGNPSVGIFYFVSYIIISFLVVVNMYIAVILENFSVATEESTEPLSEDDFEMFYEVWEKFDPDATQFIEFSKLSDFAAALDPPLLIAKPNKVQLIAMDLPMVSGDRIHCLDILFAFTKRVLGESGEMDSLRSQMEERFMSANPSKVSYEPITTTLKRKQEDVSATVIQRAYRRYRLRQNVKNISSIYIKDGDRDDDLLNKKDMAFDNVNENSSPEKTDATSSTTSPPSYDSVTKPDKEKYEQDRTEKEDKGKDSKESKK

Bile salt export pump = Bile salt export pump (Homo sapiens, UniProt O95342); test: Inhibition of human BSEP in plasma membrane vesicles after 10 mins in presence of [3H]-taurocholate by topcount based transport assay; assay type: cell membranes
[8] = Half life in Harlan rat at 1 mg/kg, iv by LC-MS/MS analysis; assay type: ADME, organism-based; conditions: in vivo; summary of the method: as §2
[9] = Oral bioavailability in Harlan rat at 10 mg/kg by LC-MS/MS analysis; assay type: ADME, organism-based; conditions: in vivo; summary of the method: as §2
[10] = biological target: T3, Nuclear receptor subfamily 1 group I member 2 (Homo sapiens, UniProt O75469); test: Induction of human PXR at 10 uM; assay type: ADME
T3 sequence (O75469 whole entry): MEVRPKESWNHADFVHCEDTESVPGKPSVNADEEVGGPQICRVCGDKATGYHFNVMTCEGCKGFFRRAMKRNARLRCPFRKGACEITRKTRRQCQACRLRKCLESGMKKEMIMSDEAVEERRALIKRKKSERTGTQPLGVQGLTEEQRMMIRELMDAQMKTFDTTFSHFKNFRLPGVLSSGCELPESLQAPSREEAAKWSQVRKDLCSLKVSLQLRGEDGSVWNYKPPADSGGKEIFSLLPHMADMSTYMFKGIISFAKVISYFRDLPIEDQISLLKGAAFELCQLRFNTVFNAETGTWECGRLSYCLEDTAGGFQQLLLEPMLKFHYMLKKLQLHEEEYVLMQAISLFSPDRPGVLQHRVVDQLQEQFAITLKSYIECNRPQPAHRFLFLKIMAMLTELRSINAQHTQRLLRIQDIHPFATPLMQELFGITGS

[11] = biological target: Sodium channel protein type 8 subunit alpha (Homo sapiens, UniProt Q9UQD0); test: Inhibition of human Nav1.6 expressed in HEK293 cells assessed as reduction in peak inward current by manual whole cell patch clamp electrophysiology assay; assay type: cell-based
Sequence of Sodium channel protein type 8 subunit alpha (Q9UQD0 whole entry, the tested form may be a part): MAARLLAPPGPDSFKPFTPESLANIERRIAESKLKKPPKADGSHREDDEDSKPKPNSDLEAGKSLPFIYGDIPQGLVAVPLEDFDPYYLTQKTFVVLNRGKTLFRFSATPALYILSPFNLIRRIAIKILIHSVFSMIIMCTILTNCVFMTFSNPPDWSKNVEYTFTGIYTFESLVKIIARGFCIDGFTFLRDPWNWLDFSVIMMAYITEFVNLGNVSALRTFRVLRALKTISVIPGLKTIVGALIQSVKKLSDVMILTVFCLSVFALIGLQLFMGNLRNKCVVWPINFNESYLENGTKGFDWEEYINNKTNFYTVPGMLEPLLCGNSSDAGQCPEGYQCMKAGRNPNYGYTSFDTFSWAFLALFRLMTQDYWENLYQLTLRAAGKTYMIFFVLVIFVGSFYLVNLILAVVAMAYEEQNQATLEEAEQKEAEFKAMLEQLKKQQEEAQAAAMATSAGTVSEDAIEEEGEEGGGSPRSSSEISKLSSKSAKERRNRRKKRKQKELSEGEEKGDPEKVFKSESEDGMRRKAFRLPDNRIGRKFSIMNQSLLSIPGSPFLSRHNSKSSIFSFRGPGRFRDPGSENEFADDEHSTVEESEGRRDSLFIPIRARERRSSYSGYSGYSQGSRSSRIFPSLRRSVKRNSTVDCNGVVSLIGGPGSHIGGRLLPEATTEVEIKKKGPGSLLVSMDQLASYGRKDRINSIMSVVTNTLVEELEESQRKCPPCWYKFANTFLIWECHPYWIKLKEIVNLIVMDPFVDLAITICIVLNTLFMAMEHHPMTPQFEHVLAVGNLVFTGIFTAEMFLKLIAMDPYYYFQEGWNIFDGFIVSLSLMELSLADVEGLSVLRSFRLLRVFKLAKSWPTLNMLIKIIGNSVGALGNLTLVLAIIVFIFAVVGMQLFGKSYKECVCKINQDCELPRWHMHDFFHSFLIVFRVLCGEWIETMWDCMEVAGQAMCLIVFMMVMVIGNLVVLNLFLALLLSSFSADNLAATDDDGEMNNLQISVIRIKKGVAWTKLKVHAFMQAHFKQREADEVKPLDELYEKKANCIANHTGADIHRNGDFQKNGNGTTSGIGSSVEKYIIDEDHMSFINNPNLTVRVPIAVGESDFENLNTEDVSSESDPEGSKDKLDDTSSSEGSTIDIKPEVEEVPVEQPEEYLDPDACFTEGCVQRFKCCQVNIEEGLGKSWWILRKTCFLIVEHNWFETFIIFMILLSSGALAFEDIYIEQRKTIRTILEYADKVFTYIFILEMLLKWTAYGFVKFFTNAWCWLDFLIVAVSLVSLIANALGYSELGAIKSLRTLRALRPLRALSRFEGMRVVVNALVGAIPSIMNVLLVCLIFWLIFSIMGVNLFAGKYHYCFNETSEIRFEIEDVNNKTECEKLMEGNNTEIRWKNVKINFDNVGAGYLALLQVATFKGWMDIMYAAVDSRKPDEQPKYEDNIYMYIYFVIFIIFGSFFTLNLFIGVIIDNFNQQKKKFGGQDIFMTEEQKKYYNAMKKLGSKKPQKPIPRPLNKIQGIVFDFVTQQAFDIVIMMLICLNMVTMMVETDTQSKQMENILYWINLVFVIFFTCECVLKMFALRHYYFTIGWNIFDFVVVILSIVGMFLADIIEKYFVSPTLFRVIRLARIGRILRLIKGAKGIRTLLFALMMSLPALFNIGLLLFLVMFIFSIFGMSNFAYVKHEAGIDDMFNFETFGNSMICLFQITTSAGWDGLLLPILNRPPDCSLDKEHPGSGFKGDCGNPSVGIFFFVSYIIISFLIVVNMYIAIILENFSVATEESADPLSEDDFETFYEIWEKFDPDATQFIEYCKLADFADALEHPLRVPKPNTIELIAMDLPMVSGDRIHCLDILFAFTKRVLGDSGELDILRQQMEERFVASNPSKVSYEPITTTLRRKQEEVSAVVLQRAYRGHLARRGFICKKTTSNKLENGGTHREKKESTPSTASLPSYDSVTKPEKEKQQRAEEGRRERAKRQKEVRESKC

[12] = biological target: T2, Sodium channel protein type 9 subunit alpha; test: Displacement of [3H]-6,6-fused heteroaryl-sulfonamide derivative from human Nav1.7 expressed in HEK293 cell membranes preincubated for 30 mins followed by radioligand addition measured after 1 hr by scintillation counting analysis
[13] = Plasma protein binding in Harlan rat at 1 mg/kg, iv by LC-MS/MS analysis; assay type: ADME, organism-based; conditions: read-out: PPB (converted)
[14] = biological target: Sodium channel protein type 10 subunit alpha (Homo sapiens, UniProt Q9Y5Y9); test: Inhibition of human Nav1.8 expressed in CHO cells assessed as reduction in peak inward current by manual whole cell patch clamp electrophysiology assay; assay type: cell-based
[15] = Protein binding in mouse plasma at 5 uM after 45 mins by LC-MS/MS analysis; assay type: ADME, cell-free; conditions: read-out: PPB (converted)
[16] = biological target: Sodium channel protein type 2 subunit alpha (Homo sapiens, UniProt Q99250); test: Inhibition of human Nav1.2 expressed in CHO cells assessed as reduction in peak inward current by manual whole cell patch clamp electrophysiology assay; assay type: cell-based
in vitro = conditions: human, liver microsomes
Cytochrome P450 2D6 [17] = biological target: T1, Cytochrome P450 2D6; remark: listed apart in the source
[18] = Clearance in Harlan rat at 1 mg/kg, iv by LC-MS/MS analysis; assay type: ADME, organism-based; conditions: in vivo; summary of the method: as §2
[19] = Unbound plasma concentration in C57BL/6 mouse model of histamine-induced scratching at 300 mg/kg, po administered 4 hrs prior to histamine challenge; assay type: ADME, organism-based; conditions: in vivo; summary of the method: as §1
[20] = Free plasma concentration in naive C57BL/6 mouse assessed as effect on basic locomotor movement at 30 mg/kg, po measured after 4 hrs for 60 mins by open field test; assay type: ADME, organism-based; conditions: in vivo; summary of the method: as §3
[21] = Apparent passive permeability in MDCK cells at 5 uM after 120 mins by LC/MS/MS analysis; assay type: ADME, cell-based, Canis lupus familiaris; conditions: dog
Mus musculus = test: In vivo inhibition of Nav1.7 in C57BL/6 mouse assessed as reduction in histamine-induced scratching bouts at 30 mg/kg, po administered 4 hrs prior to histamine challenge measured for 15 mins; assay type: functional, organism-based; summary of the method: as §1
[22] = biological target: Sodium channel protein type 1 subunit alpha (Homo sapiens, UniProt P35498); test: Inhibition of human Nav1.1 expressed in HEK293 cells assessed as reduction in peak inward current by manual whole cell patch clamp electrophysiology assay; assay type: cell-based
[23] = Unbound plasma concentration in C57BL/6 mouse model of histamine-induced scratching at 30 mg/kg, po administered 4 hrs prior to histamine challenge; assay type: ADME, organism-based; conditions: in vivo; summary of the method: as §1
[24] = biological target: T2, Sodium channel protein type 9 subunit alpha; test: Inhibition of human Nav1.7 expressed in HEK293 cells assessed as reduction in peak inward current by manual whole cell patch clamp electrophysiology assay; assay type: cell-based
[25] = biological target: Sodium channel protein type 9 subunit alpha (Rattus norvegicus, UniProt O08562); test: Inhibition of rat Nav1.7 expressed in HEK293T cells incubated for 3 to 5 mins at -125 mV holding potential by electrophysiology assay; assay type: cell-based
[26] = Free plasma concentration in naive C57BL/6 mouse assessed as effect on basic locomotor movement at 300 mg/kg, po measured after 4 hrs for 60 mins by open field test; assay type: ADME, organism-based; conditions: in vivo; summary of the method: as §3
physchem = conditions: PBS, pH 7.4
Cytochrome P450 2C9 = Cytochrome P450 2C9 (Homo sapiens, UniProt P11712)
Sequence of Cytochrome P450 2C9 (P11712 whole entry): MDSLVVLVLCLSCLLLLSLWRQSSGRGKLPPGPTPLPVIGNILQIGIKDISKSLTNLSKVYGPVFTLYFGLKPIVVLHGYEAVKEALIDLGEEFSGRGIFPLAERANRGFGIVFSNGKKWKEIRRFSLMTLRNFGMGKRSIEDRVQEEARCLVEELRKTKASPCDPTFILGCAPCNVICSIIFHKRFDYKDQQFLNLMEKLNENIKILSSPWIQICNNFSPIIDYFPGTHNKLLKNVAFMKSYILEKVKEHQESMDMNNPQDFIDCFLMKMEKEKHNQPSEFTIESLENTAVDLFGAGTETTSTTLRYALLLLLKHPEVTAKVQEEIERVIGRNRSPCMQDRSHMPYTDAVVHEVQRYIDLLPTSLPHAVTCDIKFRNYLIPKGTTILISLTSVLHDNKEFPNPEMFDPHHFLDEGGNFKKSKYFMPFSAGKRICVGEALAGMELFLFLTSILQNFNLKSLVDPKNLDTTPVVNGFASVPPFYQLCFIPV

Cp(f) [1]: 1270 nM
IC50 [2]: 0.27 µM
IC50 (Cytochrome P450 2D6 [3]): > 50 µM
Vd [4]: 0.93 L/kg
AUC(0-inf) [6]: 377 µM·h
IC50 [7]: 0.069 µM
half-life [8]: 1.84 h
bioavailability [9]: > 100%
Activity [10]: 3%
IC50 [11]: 9.4 µM
IC50 [12]: 0.017 µM
fraction unbound [13]: 0.004
IC50 [14]: 15.6 µM
fraction unbound at 0.75 h, 5 µM [15]: 0.014
IC50 [16]: 9.8 µM
microsomal CLint at 1 µM (in vitro): 27 µL/min/mg
IC50 (Cytochrome P450 2D6 [17]): > 50 µM
clearance [18]: 6.5 mL/min/kg
Cp(f) [19]: 4160 nM
Cp(f) [20]: 640 nM
Papp at 2 h, 5 µM [21]: 22.4 ×10⁻⁶ cm/s
IC50 [22]: 8.5 µM
Cp(f) [23]: 294 nM
IC50 [24]: 0.051 µM
IC50 [25]: 3.69 µM
Cp(f) [26]: 3720 nM
solubility thermodynamic at 24 h (physchem): 398 µM (≈ 194 µg/mL)
IC50 (Cytochrome P450 2C9): 45.3 µM
SMILES: COc1cc(C(=O)NS(C)(=O)=O)c(F)cc1-c1cnc(Oc2cc(F)ccc2F)c(Cl)c1
Activity [5]: Non-Toxic
IC50 (Bile salt export pump): 13.3 µM
inhibition (Mus musculus): inactive
